TRPC6 inhibitor: mouse TRPC6 channel inhibitors, primary screen, cell-based, HEK293, membrane potential dye; B-score at 10 µM; Short transient receptor potential channel 6 (Mus musculus), Q61143; ACh-evoked depolarization; hits give low values; 1.1% of 310,000 active; AID 2553, 2010;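 active = B-score under library mean minus 3 SD, initial fluorescence not abnormally high, positive integrated signal ratio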;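 note: B-score derived from integrated fluorescence ratio over the kinetic read; more negative B-score means stronger inhibition of depolarization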
Target sequence (Q61143 whole entry, looked up): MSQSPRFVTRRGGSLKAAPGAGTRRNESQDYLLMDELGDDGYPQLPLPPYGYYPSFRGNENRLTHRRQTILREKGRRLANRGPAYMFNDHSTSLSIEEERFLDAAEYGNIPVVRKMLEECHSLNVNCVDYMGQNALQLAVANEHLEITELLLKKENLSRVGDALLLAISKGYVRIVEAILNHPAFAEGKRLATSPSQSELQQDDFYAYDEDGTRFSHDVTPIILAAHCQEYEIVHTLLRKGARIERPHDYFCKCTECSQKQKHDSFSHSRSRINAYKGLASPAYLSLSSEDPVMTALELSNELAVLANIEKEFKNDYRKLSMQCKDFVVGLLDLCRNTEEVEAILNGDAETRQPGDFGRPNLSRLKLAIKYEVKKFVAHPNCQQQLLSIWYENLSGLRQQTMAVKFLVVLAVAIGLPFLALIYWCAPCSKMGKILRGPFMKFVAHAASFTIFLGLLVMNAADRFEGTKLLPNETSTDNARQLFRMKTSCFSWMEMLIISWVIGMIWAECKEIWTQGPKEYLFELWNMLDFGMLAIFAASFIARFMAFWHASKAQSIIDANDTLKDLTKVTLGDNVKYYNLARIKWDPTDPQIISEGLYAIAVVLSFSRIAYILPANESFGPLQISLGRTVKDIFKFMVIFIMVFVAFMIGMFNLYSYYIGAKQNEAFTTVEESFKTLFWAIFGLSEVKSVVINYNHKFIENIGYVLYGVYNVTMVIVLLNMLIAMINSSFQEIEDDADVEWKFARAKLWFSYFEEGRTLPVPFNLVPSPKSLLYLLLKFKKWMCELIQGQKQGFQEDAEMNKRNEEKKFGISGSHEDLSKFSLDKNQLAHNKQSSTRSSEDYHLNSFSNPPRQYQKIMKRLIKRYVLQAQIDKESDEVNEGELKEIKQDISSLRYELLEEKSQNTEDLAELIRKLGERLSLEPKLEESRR
TRPC4 block: inhibitors of mouse TRPC4 channel, primary screen, Fluo4 calcium, HEK293 TRPC4beta/mu-opioid cells; Short transient receptor potential channel 4 (Mus musculus), Q9QUQ5; DAMGO-evoked Fluo4 calcium flux; hits give low values; B-score at 10 µM; 0.39% of 300,000 active;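 active = B-score over 3 SD under the library average, no early fluorescence shift, positive overall ratio signal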
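Assay system: HEK293 cells with stable TRPC4beta plus mu-opioid receptor expression. Dosing: single dose. Measured by: Fluo4 Ca2+ flux fluorescence. Also added: DAMGO in two steps, submaximal then maximal. Read-out: B score from integrated Fluo4 fluorescence ratio.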
TRPC6 activator: mouse TRPC6 channel activators, primary screen, cell-based, HEK293, membrane potential dye; 0.13% of 310,000 active; Short transient receptor potential channel 6 (Mus musculus), Q61143; HEK293-TRPC6 membrane potential dye fluorescence; hits give high values; B-score at 10 µM; AID 2550, 2010;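 active = B-score of the integrated fluorescence ratio above library mean plus 3 SD, and starting fluorescence ratio within library mean plus 5 SD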;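 note: higher score means more depolarization so channel activation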
TRPC4 agonist: activators of mouse TRPC4 channel, primary screen, Fluo4 calcium, HEK293 TRPC4beta/mu-opioid cells. Short transient receptor potential channel 4 (Mus musculus), Q9QUQ5. Fluo4 calcium fluorescence; hits give high values. B-score at 10 µM. 0.49% of 310,000 active. AID 2237, 2010;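 active = B-score above 5 SD of library B-scores, and initial fluorescence ratio not above library mean plus 5 SD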;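 note: positive B-score marks a calcium rise read as TRPC4 activation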
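Material: TRPC4beta and mu-opioid receptor HEK293 stable cells | Incubation: 45 min room-temperature Fluo4 loading, 110 s read | Detection: Kinetic Fluo4 calcium fluorescence | Measure: Integrated baseline-normalised fluorescence ratio, converted to per-well B score | Benchmarks: Low control buffer alone, high control maximal DAMGO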
TRPC4 potent: positive allosteric modulators of TRPC4, primary screen, cell-based, mouse TRPC4beta, HEK293 mu-opioid, Fluo-4 calcium | B-score at 10 µM | 0.42% of 310,000 active | DAMGO EC20, Fluo-4 Ca2+ flux; hits give high values | AID 2227, 2009;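 active = B-score of calcium response area above 5 SD of library B-scores, with initial fluorescence ratio within 5 SD of library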;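 note: B-score of integrated fluorescence ratio over time as area under calcium response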
TRPC4 sel inh 2: mouse TRPC4 off-target activity of TRPC6 inhibitors, second screen; 42% of 920 active; HEK293 TRPC4/MOR, membrane potential dye fluorescence; channel activated by saturating DAMGO dose; inhibition, % at 10 µM; shares compounds with TRPC6 inhibitor;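 active = compounds whose fluorescence signal differed from control wells by over 3 SD, either direction, in both duplicate plates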
TRPC4 spec: mouse TRPC4 modulation by TRPC6 hits, confirmation, selectivity assay for TRPC6 inhibitor project, cell-based, HEK293 TRPC4/mu-opioid, membrane potential dye; shares compounds with TRPC6 inhibitor; membrane potential fluorescence; activity change, negative = inhibition, % at 10 µM; 61% of 920 active;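 active = rise or fall in signal beyond 3 SD of buffer-only wells in both replicate plates, either sign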;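 note: integrated kinetic ratio of fluorescence range over baseline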
HEK293 MPD ctr 2-1: nonspecific membrane potential effects, parental HEK293, confirmation, counter-screen for TRPC6 inhibitor project, cell-based, second counter screen | signal change vs control, % at 10 µM | parental HEK293 membrane potential dye fluorescence; maximal acetylcholine challenge after compound addition | 31% of 920 active | shares compounds with TRPC6 inhibitor;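 active = membrane potential signal moving either way by over 3 SD of the maximum-effect control, in both duplicate plates, meaning non-specific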
HEK293 MPD ctr-1: membrane potential modulation in parental HEK293, confirmation, counter-screen for TRPC6 inhibitor project, cell-based; parental HEK293 membrane potential dye fluorescence; shares compounds with TRPC6 inhibitor; 60% of 920 active; membrane potential signal change, % at 10 µM;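 active = membrane potential signal shifting up or down by more than 3 SD of buffer-only wells, on both duplicate plates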
HEK293 MPD ctr-2: parental HEK293 membrane potential modulation, confirmation, counter-screen for TRPC6 modulator project, cell-based | membrane potential signal change, % at 10 µM | membrane potential dye fluorescence | shares compounds with TRPC6 inhibitor | 51% of 2,400 active;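 active = membrane potential signal moves up or down beyond 5 SD from buffer-only wells, on both duplicate plates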
HEK293 MPD ctr 2-2: second counter-screen for TRPC6 modulators: effect in parental HEK293 cells; AID 488926; membrane potential dye fluorescence; after compound, maximal acetylcholine stimulation; 14% of 2,400 active; inhibition, % at 10 µM; shares compounds with TRPC6 inhibitor;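 active = membrane potential signal drops by more than 5 SD from the mean control signal, in both duplicate plates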;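 note: plate controls were acetylcholine ECmax control wells for no effect and buffer only wells for full effect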
TRPC4 ctr mod: TRPC4 modulation by TRPC6 hit compounds, confirmation, selectivity assay for TRPC6 modulator project, cell-based, HEK293 TRPC4/mu-opioid, membrane potential dye, mouse; shares compounds with TRPC6 inhibitor; membrane potential fluorescence; percent change from control (negative = decrease, positive = increase), % at 10 µM; 69% of 2,400 active;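 active = membrane potential signal moved up or down beyond 5 SD of buffer control wells, in both duplicate plates, actives on both sides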;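 note: plate controls were assay buffer wells for no effect and DAMGO maximal-effect wells for full effect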
TRPC4 ctr inh 2: second check of whether TRPC6 modulators also affect mouse TRPC4; shares compounds with TRPC6 inhibitor; HEK293 TRPC4/mu-opioid, membrane potential dye fluorescence; stimulated with maximal-effect DAMGO; inhibition, % at 10 µM; 55% of 2,400 active; AID 488928;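 active = drop in membrane potential signal beyond 5 SD of the control wells in both duplicate plates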;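 note: TRPC4 counter screen for TRPC6 hits run under conditions tuned for TRPC6 not TRPC4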
TRPC6 inh conf: mouse TRPC6 channel inhibitors, confirmation, HEK293 cells, membrane potential dye, duplicate. shares compounds with TRPC6 inhibitor. ACh-evoked depolarization. inhibition, % at 10 µM. 43% of 3,300 active;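 active = fluorescence ratio falls more than 5 SD below the full-stimulation control mean, in both duplicate runs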;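 note: integrated fluorescence ratio of peak minus minimum over baseline after agonist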
TRPC6 act confirm: mouse TRPC6 channel activators, confirmation, HEK293 cells, membrane potential dye, duplicate; shares compounds with TRPC6 inhibitor; AID 488961, 2010; HEK293-TRPC6 membrane potential dye fluorescence, FDSS; activation, % at 10 µM; 11% of 2,800 active;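 active = ratio signal rise beyond 5 SD above unstimulated control wells' mean, seen in both duplicate runs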;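 note: plate controls were buffer EC0 wells for no effect and acetylcholine ECmax response for full effect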
Active calls of the source: *. Most compounds without a hit are left out; they make up all but 2.3% or so of the library.

Cc1ccc(OCCCc2c(C)n[nH]c2C)cc1 was read as TRPC6 inhibitor inactive, TRPC4 block inactive, TRPC6 activator inactive, TRPC4 agonist inactive and TRPC4 potent inactive.
For CN1CCN(CCC(=O)Nc2ccccc2)CC1 the results were TRPC6 inhibitor inactive, TRPC4 block inactive, TRPC6 activator inactive, TRPC4 agonist inactive and TRPC4 potent inactive.
`CC(=O)c1ccc(OCCCC(=O)N2CCN(S(=O)(=O)c3cc(C)ccc3C)CC2)cc1` gave TRPC6 inhibitor inactive, TRPC4 block inactive, TRPC6 activator inactive, TRPC4 agonist inactive and TRPC4 potent inactive.
CCN(CC)CCNC(=O)c1nn(-c2ccc(C)cc2)c(=O)c2c1c1ccccc1n2C was read as TRPC6 inhibitor -8.9*, TRPC4 block inactive, TRPC6 activator inactive, TRPC4 agonist inactive, TRPC4 potent inactive, TRPC4 sel inh 2 56%*, TRPC4 spec -15%*, HEK293 MPD ctr 2-1 inactive, HEK293 MPD ctr-1 -187%*, TRPC6 inh conf 64%* and TRPC6 act confirm inactive.
For CCCc1nc(NCCO)c(C#N)c2c1CCCC2 the results were TRPC6 inhibitor inactive, TRPC4 block inactive, TRPC6 activator inactive, TRPC4 agonist inactive and TRPC4 potent inactive.
`COc1ccc(-c2nc3cc(C)ccn3c2NCC2CCCO2)cc1OC` (configuration not stated) gave TRPC6 inhibitor -6.9*, TRPC4 block inactive, TRPC6 activator inactive, TRPC4 agonist inactive, TRPC4 potent inactive, HEK293 MPD ctr-2 -223%*, HEK293 MPD ctr 2-2 80%*, TRPC4 ctr mod -38%*, TRPC4 ctr inh 2 44%*, TRPC6 inh conf 56%* and TRPC6 act confirm inactive.
For CCOC(=O)c1[nH]c2ccc(F)cc2c1NC(=O)CN1CCN(C/C=C/c2ccccc2)CC1 the results were TRPC6 inhibitor -12*, TRPC4 block inactive, TRPC6 activator inactive, TRPC4 agonist inactive, TRPC4 potent inactive, TRPC4 sel inh 2 40%*, TRPC4 spec -21%*, HEK293 MPD ctr 2-1 inactive, HEK293 MPD ctr-1 -246%*, TRPC6 inh conf 88%* and TRPC6 act confirm inactive.
`Cc1ccn2c(=O)c(C(=O)NCCCN3CCCCC3C)c(O)nc2c1` (configuration not stated) gave TRPC6 inhibitor -5.3*, TRPC4 block inactive, TRPC6 activator inactive, TRPC4 agonist inactive, TRPC4 potent inactive, HEK293 MPD ctr-2 -274%*, HEK293 MPD ctr 2-2 70%*, TRPC4 ctr mod -44%*, TRPC4 ctr inh 2 56%*, TRPC6 inh conf 76%* and TRPC6 act confirm inactive.
Cc1onc(-c2ccccc2)c1C(=O)NCc1ccc2c(c1)OCO2 was read as TRPC6 inhibitor inactive, TRPC4 block inactive, TRPC6 activator inactive, TRPC4 agonist inactive and TRPC4 potent inactive.
`CCCCCCCn1c(=O)c(C(=O)OC)c(N)c2ccccc21` gave TRPC6 inhibitor inactive, TRPC4 block inactive, TRPC6 activator inactive, TRPC4 agonist inactive and TRPC4 potent inactive.
c1ccc2c(c1)CC1(CCCC1)n1nnnc1-2 was read as TRPC6 inhibitor inactive, TRPC4 block inactive, TRPC6 activator inactive, TRPC4 agonist inactive and TRPC4 potent inactive.
For Cc1cccc(C)c1Nc1c(-c2ccc(N3CCOCC3)cc2)nc2cnccn12 the results were TRPC6 inhibitor -8.3*, TRPC4 block inactive, TRPC6 activator inactive, TRPC4 agonist inactive, TRPC4 potent inactive, HEK293 MPD ctr-2 -236%*, HEK293 MPD ctr 2-2 inactive, TRPC4 ctr mod -42%*, TRPC4 ctr inh 2 92%*, TRPC6 inh conf 75%* and TRPC6 act confirm inactive.
Cc1[nH][nH]c(=O)c1/C=N/N1CCOCC1 was read as TRPC6 inhibitor inactive, TRPC4 block inactive, TRPC6 activator inactive, TRPC4 agonist inactive and TRPC4 potent inactive.
For O=C(NCc1ccc(CNC(=O)c2ccco2)cc1)c1ccco1 the results were TRPC6 inhibitor inactive, TRPC4 block inactive, TRPC6 activator inactive, TRPC4 agonist inactive and TRPC4 potent inactive.

High-throughput results as filed in PubChem BioAssay.
